ChEMBL document CHEMBL3414433, “Discovery and profiling of a selective and efficacious Syk inhibitor” (J Med Chem, 2015)

What was measured:
Hepatocyte [1] = test: Metabolic stability in human hepatocytes assessed as compound remaining; assay type: ADME, cell-based
Hepatocyte [2] = test: Metabolic stability in rat hepatocytes assessed as compound remaining; assay type: ADME, cell-based
[3] = Metabolic stability in monkey hepatocytes assessed as compound remaining; assay type: ADME, cell-based, Macaca mulatta, Hepatocyte; details: rhesus monkey
[4] = Metabolic stability in dog hepatocytes assessed as compound remaining; assay type: ADME, cell-based, Canis lupus familiaris, Hepatocyte
[5] = target: T1, Tyrosine-protein kinase SYK (Homo sapiens, UniProt P43405); test: Inhibition of Syk in anti-igM stimulated human Ramos B cells assessed as phospho-BLNK level preincubated for 30 mins followed by anti-IgM stimulation measured after 15 mins by flow cytometric analysis; assay type: cell-based
[6] = target: T1, Tyrosine-protein kinase SYK
[7] = Cytotoxicity against C57BL/6 mouse bone marrow cells assessed as growth inhibition preincubated for 4 days followed by [3H]-thymidine addition measured after 5 hrs by betaplate counting analysis; assay type: cell-based, Bone marrow cell
[8] = target: Voltage-gated inwardly rectifying potassium channel KCNH2 (Homo sapiens, UniProt Q12809); test: Inhibition of human ERG expressed in CHO cells by automated Qpatch clamp assay; assay type: cell-based
[9] = Metabolic stability in monkey liver assessed as formation of 2-(7-(3-((1R,2S)-2-aminocyclohexylamino)-6-carbamoyl-1,2,4-triazin-5-ylamino)-3-oxo-3H-indol-2-ylamino)-3-mercaptopropanoic acid at 10 to 20 uM after 8 to 18 hrs; assay type: ADME, tissue-based, Macaca mulatta; details: rhesus monkey
In short: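 Freshly excised monkey liver was cut into 230 μm slices from 8 mm cores. Four slices per vessel were preincubated 1 h at 37 °C in Williams medium E with 10% FBS, glucose, insulin, hydrocortisone, methionine, gentamycin and amphotericin B, under 75% O2/5% CO2/20% N2 with rotation. Compound was added at 10 or 20 μM (from 2 mM DMSO stock) for 8 or 18 h, then quenched with cold acetonitrile.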

[10] = target: T1, Tyrosine-protein kinase SYK; test: Inhibition of Syk in anti-CD32 stimulated CD14+ human monocytes assessed as phospho-SLP76 level preincubated for 30 mins followed by anti-CD32 stimulation measured after 5 mins by flow cytometric analysis
hERG (KCNH2) [11] = target: T2, hERG (KCNH2) (Homo sapiens, UniProt Q12809); test: Inhibition of human ERG at 3 uM by manual patch clamp assay relative to control
hERG (KCNH2) [12] = target: T2, hERG (KCNH2); test: Inhibition of human ERG at 10 uM by manual patch clamp assay relative to control
[13] = Mean residence time in Sprague-Dawley rat at 1 mg/kg, iv and 3 mg/kg, po administered as cassette dosing; assay type: ADME, organism-based; details: in vivo
In short: (§1)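 Rats were dosed i.v. at 1 mg/kg in NMP/PEG200 (3:7) and p.o. at 3 mg/kg in CMC/water/Tween (0.5:99:0.5). PK parameters were derived from blood concentration–time curves for both routes.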

[14] = Clearance in Sprague-Dawley rat at 1 mg/kg, iv and 3 mg/kg, po administered as cassette dosing; assay type: ADME, organism-based; details: in vivo
In short: (§2)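 Rat PK: i.v. 1 mg/kg in NMP/PEG200 (3:7); p.o. 3 mg/kg in CMC/water/Tween (0.5:99:0.5). Exposure values dose normalized.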

[15] = Oral bioavailability in Sprague-Dawley rat at 3 mg/kg administered as cassette dosing; assay type: ADME, organism-based; details: in vivo; in short: as §1
Rattus norvegicus [16] = test: Dose normalized Cmax in Sprague-Dawley rat at 1 mg/kg, iv and 3 mg/kg, po administered as cassette dosing; assay type: ADME, organism-based; details: in vivo; in short: as §2
Rattus norvegicus [17] = test: Dose normalized AUC in Sprague-Dawley rat at 1 mg/kg, iv administered as cassette dosing; assay type: ADME, organism-based; design: dose 1 mg/kg, route intravenous; details: in vivo; in short: as §2
[18] = Volume of distribution at steady state in Sprague-Dawley rat at 1 mg/kg, iv and 3 mg/kg, po administered as cassette dosing; assay type: ADME, organism-based; details: in vivo, read-out: Vdss; in short: as §1
Rattus norvegicus [19] = test: Dose normalized AUC in Sprague-Dawley rat at 3 mg/kg, po administered as cassette dosing; assay type: ADME, organism-based; design: dose 3 mg/kg, route oral; details: in vivo; in short: as §2
[20] = Mus musculus, C57BL/6, Bone marrow cell

Chain of Voltage-gated inwardly rectifying potassium channel KCNH2 (Q12809 whole entry): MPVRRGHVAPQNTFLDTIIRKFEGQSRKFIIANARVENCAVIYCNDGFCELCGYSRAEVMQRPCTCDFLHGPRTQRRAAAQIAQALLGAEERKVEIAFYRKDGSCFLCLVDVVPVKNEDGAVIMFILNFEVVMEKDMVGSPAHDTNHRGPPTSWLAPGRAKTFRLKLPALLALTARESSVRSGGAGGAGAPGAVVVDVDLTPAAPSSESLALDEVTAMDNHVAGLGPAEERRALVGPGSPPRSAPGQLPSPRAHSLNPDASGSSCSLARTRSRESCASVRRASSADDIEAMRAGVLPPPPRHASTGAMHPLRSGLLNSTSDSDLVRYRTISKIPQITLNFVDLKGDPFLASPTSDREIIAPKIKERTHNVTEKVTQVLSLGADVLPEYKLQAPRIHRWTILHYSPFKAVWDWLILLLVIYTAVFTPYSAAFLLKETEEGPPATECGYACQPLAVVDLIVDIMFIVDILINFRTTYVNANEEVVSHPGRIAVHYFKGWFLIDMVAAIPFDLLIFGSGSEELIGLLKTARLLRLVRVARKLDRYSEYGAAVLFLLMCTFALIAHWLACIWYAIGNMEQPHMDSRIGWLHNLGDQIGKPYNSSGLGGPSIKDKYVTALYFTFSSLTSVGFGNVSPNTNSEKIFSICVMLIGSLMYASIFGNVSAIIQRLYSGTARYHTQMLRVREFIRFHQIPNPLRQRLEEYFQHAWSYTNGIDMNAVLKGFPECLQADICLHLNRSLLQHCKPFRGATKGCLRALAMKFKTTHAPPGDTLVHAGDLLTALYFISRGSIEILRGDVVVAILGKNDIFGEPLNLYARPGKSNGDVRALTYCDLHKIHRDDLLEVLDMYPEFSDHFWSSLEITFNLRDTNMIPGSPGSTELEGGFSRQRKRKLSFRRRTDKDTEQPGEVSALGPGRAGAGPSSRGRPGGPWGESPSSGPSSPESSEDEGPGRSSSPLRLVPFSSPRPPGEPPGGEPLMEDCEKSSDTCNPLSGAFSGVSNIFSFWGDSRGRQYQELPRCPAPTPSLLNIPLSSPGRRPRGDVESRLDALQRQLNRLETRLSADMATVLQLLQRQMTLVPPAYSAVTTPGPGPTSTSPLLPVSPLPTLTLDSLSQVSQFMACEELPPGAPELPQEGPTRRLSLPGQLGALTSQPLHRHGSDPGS
T2 sequence (Q12809 whole entry): as above

SMILES	IC50 [5]	IC50 [6]	IC50 [7, 20]	IC50 [8]	IC50 [10]	further results
NC(=O)c1cnc(N[C@@H]2CCCC[C@@H]2NC(=O)OCc2ccccc2)nc1Nc1cccc2cc[nH]c12	–	–	–	–	–	Stability (Hepatocyte [1]): 2.1%; Stability (Hepatocyte [2]): 2.6%; Stability [3]: 13%; Stability [4]: 8.4%
NC(=O)c1ccc(N[C@@H]2CCCC[C@@H]2N)nc1Nc1cccc2cc[nH]c12	0.438 µM	0.165 µM	> 10 µM	> 30 µM	–	–
NC(=O)c1ccc(N[C@@H]2CCCC[C@@H]2N)nc1Nc1cccc(-n2nccn2)c1	0.445 µM	0.019 µM	2.6 µM	–	–	–
NC(=O)c1nnc(N[C@@H]2CCCC[C@@H]2N)nc1Nc1cccc2c1N=C(NC(CS)C(=O)O)C2=O (stereo partly drawn)	–	–	–	–	–	Drug metabolism [9]: 0.9 µg
NC(=O)c1cnc(N[C@@H]2CCCC[C@@H]2N)nc1Nc1cccc2cc[nH]c12	0.17 µM	0.094 µM	> 10 µM	> 30 µM	0.782 µM	–
NC(=O)c1ncc(N[C@@H]2CCCC[C@@H]2N)nc1Nc1cccc2cc[nH]c12	0.03 µM	0.005 µM	5.27 µM	8.1 µM	0.302 µM	inhibition at 3 µM (hERG (KCNH2) [11]): 13%; inhibition at 10 µM (hERG (KCNH2) [12]): 50%; MRT [13]: 7.2 h; clearance [14]: 1.68 L/h/kg; bioavailability [15]: 95%; Cmax/dose (Rattus norvegicus [16]): 0.108 µM; AUC/dose (Rattus norvegicus [17]): 1610 nM·h; Vd [18]: 12.3 L/kg; AUC/dose (Rattus norvegicus [19]): 1523 nM·h
NC(=O)c1cnc(N[C@@H]2CCCC[C@@H]2N)nc1Nc1cccc(-n2nccn2)c1	–	–	5.85 µM	–	–	–
N[C@H]1COCC[C@H]1Nc1cc2cc[nH]c(=O)c2c(Nc2cccc3cc[nH]c23)n1	–	–	3.52 µM	–	–	–
NC(=O)c1nnc(N[C@@H]2CCCC[C@@H]2N)nc1Nc1cccc2[nH]ccc12	0.014 µM	–	5.27 µM	3.7 µM	0.177 µM	MRT [13]: 2.1 h; clearance [14]: 4.98 L/h/kg; bioavailability [15]: 4%; Cmax/dose (Rattus norvegicus [16]): 0.004 µM; AUC/dose (Rattus norvegicus [17]): 522 nM·h; Vd [18]: 10.3 L/kg; AUC/dose (Rattus norvegicus [19]): 19 nM·h
NC(=O)c1ncc(N[C@@H]2CCCC[C@@H]2N)nc1Nc1cccc(-n2nccn2)c1	0.069 µM	0.001 µM	2.11 µM	10 µM	1.79 µM	–
N[C@H]1CCCC[C@H]1Nc1cc2nc[nH]c(=O)c2c(Nc2cccc(-n3nccn3)c2)n1	–	–	0.249 µM	–	–	–
c1cn2cc(-c3ccc4cn[nH]c4c3)nc(Nc3ccc(N4CCOCC4)cc3)c2n1 [ENTOSPLETINIB]	–	–	–	–	–	IC50 ([7]; bone marrow cell): 0.582 µM
NC(=O)c1nnc(N[C@@H]2CCCC[C@@H]2N)nc1Nc1cccc(-n2nccn2)c1	–	–	0.811 µM	3.7 µM	–	–
